Our source for the Ki and Activity values is ChEMBL document CHEMBL1629483, “Synthesis of novel chiral Δ2-isoxazoline derivatives related to ABT-418 and estimation of their affinity at neuronal nicotinic acetylcholine receptor subtypes” (Eur J Med Chem, 2010).

The target in test [1] is Neuronal acetylcholine receptor subunit alpha-7 (Rattus norvegicus, UniProt Q05941). In words: Displacement of [125I]-alpha-Bungarotoxin from alpha7 nAChR rat cortical membranes by gamma counting. Type of test: cell membranes, Membrane. In a few lines:
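Rat cortex membranes, prepared by twice-repeated homogenisation and high-speed centrifugation, were pre-incubated with compound for 30 min at r.t. Filtered on PEI-soaked GF/C filters and gamma counted. Ki from three independent competition experiments, fitted together with three saturation experiments by non-linear least squares (LIGAND).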
(Loss of bound radioactivity is the signal in a displacement assay; it reports binding, not function.)

Test [2] addresses T1, Muscarinic acetylcholine receptor M2 (Homo sapiens) (UniProt P08172).
T1 sequence (whole entry): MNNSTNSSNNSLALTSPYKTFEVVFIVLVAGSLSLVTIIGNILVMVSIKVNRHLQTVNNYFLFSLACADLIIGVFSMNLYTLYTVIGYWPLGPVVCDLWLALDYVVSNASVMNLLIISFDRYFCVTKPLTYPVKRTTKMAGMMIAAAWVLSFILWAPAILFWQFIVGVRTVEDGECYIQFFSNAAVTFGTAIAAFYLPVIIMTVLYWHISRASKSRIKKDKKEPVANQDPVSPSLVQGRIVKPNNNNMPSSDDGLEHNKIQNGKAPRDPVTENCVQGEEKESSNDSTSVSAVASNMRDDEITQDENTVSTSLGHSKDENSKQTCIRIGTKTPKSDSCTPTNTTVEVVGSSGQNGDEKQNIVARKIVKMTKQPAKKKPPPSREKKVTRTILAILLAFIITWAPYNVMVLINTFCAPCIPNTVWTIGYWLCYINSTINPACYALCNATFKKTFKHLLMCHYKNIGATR
The test can be described thus: Displacement of [3H]quinuclidinyl benzylate from human muscarinic M2 receptor expressed in CHO cells at 10 uM. In kind it is cell-based. A digest of the protocol: (§1)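 Single-concentration preliminary screen on membranes of transfected CHO cells expressing human M2 or M5 receptors, labelled with [3H]quinuclidinyl benzylate. Read-out was percent inhibition of radioligand binding.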

Test [3] concerns the target T2, Muscarinic acetylcholine receptor M4 (Homo sapiens) (UniProt P08173).
T2 sequence (whole entry): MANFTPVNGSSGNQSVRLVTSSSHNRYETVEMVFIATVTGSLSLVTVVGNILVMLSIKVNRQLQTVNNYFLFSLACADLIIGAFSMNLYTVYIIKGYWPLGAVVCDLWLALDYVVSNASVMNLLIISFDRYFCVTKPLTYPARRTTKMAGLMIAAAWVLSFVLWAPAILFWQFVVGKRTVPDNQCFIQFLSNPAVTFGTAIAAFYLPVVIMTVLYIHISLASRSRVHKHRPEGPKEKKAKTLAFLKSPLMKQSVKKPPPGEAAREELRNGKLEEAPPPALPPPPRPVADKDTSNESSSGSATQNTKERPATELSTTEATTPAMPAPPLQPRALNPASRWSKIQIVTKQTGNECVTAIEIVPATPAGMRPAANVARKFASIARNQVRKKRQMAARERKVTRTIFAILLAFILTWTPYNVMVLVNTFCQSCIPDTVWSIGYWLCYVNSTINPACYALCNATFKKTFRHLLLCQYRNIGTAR
The test can be described thus: Displacement of [3H]quinuclidinyl benzylate from human muscarinic M4 receptor expressed in CHO cells at 10 uM. Type of test: cell-based.

Test [4] addresses T3, Muscarinic acetylcholine receptor M1 (Homo sapiens) (UniProt P11229).
T3 sequence (whole entry): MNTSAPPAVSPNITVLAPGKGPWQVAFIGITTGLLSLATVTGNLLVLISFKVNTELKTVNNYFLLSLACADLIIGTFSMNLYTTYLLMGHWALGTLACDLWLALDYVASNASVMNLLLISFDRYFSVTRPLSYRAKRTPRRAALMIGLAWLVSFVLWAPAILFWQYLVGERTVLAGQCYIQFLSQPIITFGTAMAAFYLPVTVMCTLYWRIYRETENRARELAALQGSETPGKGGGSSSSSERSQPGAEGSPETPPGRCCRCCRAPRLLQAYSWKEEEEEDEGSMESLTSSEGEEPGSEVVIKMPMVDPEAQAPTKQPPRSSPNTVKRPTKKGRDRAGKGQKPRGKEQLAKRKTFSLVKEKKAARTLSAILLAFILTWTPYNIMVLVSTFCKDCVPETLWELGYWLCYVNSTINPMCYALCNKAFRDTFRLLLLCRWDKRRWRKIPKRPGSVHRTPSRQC
The test can be described thus: Displacement of [3H]quinuclidinyl benzylate from human muscarinic M1 receptor expressed in CHO cells at 10 uM. Type of test: cell-based.

For test [5], the target named is Muscarinic acetylcholine receptor M3 (Homo sapiens) (UniProt P20309). In words: Displacement of [3H]quinuclidinyl benzylate from human muscarinic M3 receptor expressed in CHO cells at 10 uM. Type of test: cell-based.
Test [6] addresses T4, Muscarinic acetylcholine receptor M5 (Homo sapiens) (UniProt P08912).
T4 sequence (whole entry): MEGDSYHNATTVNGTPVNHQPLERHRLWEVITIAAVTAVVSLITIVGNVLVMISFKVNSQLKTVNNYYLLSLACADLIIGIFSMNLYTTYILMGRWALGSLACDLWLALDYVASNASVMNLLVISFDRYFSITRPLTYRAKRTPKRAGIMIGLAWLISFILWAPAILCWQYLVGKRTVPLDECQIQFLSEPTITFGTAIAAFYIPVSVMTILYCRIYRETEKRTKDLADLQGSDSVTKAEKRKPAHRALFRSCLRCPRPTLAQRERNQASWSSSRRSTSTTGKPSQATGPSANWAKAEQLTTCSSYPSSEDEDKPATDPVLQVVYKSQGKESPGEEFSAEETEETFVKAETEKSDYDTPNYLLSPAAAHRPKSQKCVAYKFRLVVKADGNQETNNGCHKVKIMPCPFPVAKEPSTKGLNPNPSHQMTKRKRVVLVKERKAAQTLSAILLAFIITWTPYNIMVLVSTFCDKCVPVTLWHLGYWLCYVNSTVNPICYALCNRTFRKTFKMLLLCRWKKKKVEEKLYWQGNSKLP
The test can be described thus: Displacement of [3H]quinuclidinyl benzylate from human muscarinic M5 receptor expressed in CHO cells at 10 uM. Type of test: cell-based. In a few lines:
as §1

Test [7] addresses Neuronal acetylcholine receptor; alpha4/beta2 (Rattus norvegicus, UniProt P09483+P12390). In words: Displacement of [3H]epibatidine from alpha4beta2 nAChR in rat cortical membranes by beta counting. In kind it is cell membranes, Membrane. A digest of the protocol: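 Rat cortex membranes were washed twice by homogenisation in pH 7.4 phosphate/1 M NaCl/EDTA/EGTA/PMSF buffer and 60,000g spins, then resuspended in pH 7 Tris buffer. Nonspecific binding used 100 nM epibatidine. Filtered on PEI-soaked GF/C. Ki from three independent competition curves (LIGAND).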

Sequence of Muscarinic acetylcholine receptor M3 (Homo sapiens) (P20309 whole entry, looked up): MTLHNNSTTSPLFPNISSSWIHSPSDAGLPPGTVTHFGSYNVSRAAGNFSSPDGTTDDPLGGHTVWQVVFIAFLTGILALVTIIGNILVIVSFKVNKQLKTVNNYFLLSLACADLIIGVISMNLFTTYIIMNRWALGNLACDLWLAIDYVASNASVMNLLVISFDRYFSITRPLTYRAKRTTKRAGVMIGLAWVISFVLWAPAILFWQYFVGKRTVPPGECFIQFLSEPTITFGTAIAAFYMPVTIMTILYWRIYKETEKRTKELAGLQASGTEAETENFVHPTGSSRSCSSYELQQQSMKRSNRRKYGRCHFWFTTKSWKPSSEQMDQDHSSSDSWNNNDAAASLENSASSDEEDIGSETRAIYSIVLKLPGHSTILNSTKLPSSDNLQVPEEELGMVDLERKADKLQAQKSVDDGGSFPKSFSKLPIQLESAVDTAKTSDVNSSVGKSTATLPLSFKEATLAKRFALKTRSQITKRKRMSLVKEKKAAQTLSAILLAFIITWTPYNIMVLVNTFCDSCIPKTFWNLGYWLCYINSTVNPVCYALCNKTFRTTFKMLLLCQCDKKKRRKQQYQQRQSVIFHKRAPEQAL
Sequence of Neuronal acetylcholine receptor; alpha4/beta2 (P09483 whole entry): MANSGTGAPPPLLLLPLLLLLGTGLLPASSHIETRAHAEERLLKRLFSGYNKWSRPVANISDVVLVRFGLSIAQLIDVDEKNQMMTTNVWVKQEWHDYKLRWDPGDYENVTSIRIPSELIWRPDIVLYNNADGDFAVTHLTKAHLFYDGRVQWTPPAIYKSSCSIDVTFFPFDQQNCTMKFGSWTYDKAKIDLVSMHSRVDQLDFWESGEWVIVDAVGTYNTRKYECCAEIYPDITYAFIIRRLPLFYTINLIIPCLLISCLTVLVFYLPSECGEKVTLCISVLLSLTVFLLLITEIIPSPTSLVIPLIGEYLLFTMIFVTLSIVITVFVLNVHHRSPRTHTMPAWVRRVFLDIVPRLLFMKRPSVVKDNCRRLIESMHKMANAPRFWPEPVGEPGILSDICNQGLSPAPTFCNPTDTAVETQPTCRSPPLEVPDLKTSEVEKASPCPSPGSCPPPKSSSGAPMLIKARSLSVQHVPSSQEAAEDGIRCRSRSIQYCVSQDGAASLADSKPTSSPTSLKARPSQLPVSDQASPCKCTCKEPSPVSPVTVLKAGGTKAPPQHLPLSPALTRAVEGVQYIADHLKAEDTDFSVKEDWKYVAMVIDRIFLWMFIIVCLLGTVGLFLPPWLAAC
Sequence of Neuronal acetylcholine receptor; alpha4/beta2 (P12390 whole entry): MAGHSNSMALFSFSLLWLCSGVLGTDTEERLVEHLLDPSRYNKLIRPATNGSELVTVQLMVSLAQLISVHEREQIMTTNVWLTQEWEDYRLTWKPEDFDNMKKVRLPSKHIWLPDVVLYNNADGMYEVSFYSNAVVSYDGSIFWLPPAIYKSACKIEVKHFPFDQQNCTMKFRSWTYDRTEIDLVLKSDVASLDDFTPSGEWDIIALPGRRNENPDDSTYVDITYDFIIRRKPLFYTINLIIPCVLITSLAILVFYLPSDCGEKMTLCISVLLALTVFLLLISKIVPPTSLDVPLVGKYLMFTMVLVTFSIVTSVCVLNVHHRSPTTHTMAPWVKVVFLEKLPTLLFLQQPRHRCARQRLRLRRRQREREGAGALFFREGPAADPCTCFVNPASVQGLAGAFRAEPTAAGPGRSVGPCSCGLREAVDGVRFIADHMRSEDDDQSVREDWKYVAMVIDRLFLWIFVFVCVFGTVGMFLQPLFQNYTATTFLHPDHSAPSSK
Sequence of Neuronal acetylcholine receptor subunit alpha-7 (Q05941 whole entry): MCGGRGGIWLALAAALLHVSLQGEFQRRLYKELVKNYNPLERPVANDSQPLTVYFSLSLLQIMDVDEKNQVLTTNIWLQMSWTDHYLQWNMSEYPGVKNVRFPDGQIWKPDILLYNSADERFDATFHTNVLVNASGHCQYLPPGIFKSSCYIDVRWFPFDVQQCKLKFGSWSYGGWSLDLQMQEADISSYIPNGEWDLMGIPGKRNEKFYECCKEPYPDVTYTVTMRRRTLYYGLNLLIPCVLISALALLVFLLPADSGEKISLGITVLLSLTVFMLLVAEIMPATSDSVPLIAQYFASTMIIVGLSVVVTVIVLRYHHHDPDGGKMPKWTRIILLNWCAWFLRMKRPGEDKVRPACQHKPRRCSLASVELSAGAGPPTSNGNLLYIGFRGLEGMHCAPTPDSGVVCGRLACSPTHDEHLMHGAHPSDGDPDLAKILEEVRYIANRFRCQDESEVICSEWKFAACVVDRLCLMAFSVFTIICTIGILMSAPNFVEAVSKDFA

Regarding `COC1=NO[C@@H]([C@@H]2CCCN2)C1`, the Ki (as a rule, the dissociation constant of the complex between target and ligand, obtained from inhibition or displacement) in test [1] came to 277 µM; in test [7], 28 µM. In addition, the Activity in test [2], in test [3], in test [4], in test [5] and in test [6] was less than 50% each time.
With `COC1=NO[C@@H]([C@@H]2CCCN2C)C1`, the figures for the Ki in test [1] and in test [7] were 2.9 µM and 10.3 µM, respectively. The Activity in test [2], in test [3], in test [4], in test [5] and in test [6] was less than 50% in each case.
With `COC1=NO[C@H]([C@@H]2CCCN2)C1`, the figures for the Ki in test [1] and in test [7] were 11.3 µM and 50 µM, respectively. In addition, the Activity in test [2], in test [3], in test [4], in test [5] and in test [6] was less than 50% throughout.
On to `CC1=NO[C@@H]([C@@H]2CCCN2C)C1`, for which the values for the inhibition constant (Ki) in test [1] and in test [7] were 325 µM and 12 µM, respectively. Moreover, the Activity in test [2], in test [3], in test [4], in test [5] and in test [6] was less than 50% in each case.
For `CN1CCC[C@H]1[C@H]1CC(Br)=NO1`, the Ki in test [1] stood at 43 µM; in test [7], 3.8 µM. Moreover, the Activity in test [2], in test [3], in test [4], in test [5] and in test [6] was less than 50% each time.
Regarding `CC(C)(C)OC1=NO[C@H]([C@@H]2CCCN2)C1`, the Ki in test [1] is more than 500 µM; in test [7], 184 µM. Besides, the Activity in test [2], in test [3], in test [4], in test [5] and in test [6] was less than 50% throughout.
Take `CC1=NO[C@@H]([C@@H]2CCCN2)C1`: the Ki in test [1] stood at 40 µM; in test [7], 18 µM. Also, the Activity in test [2], in test [3], in test [4], in test [5] and in test [6] was less than 50% throughout.
As to `CC1=NO[C@H]([C@@H]2CCCN2)C1`, the results for the Ki in test [1] and in test [7] were 0.44 µM and 5.1 µM, respectively. Also, the Activity in test [2], in test [3], in test [4], in test [5] and in test [6] was less than 50% in each case.
In the case of `BrC1=NO[C@@H]([C@@H]2CCCN2)C1`, the Ki in test [1] turned out to be 35 µM; in test [7], 4.2 µM. Also, the Activity in test [2], in test [3], in test [4], in test [5] and in test [6] was less than 50% in each case.
